Here are results for 31 compounds from ChEMBL document CHEMBL1157456, “Unsymmetric aryl-alkyl disulfide growth inhibitors of methicillin-resistant Staphylococcus aureus and Bacillus anthracis” (Bioorg Med Chem, 2008).

The test system of assay [1] is Staphylococcus aureus. Put plainly: Antibacterial activity against Staphylococcus aureus ATCC 25923 after 24 hrs by serial dilution method. The format is functional. The conditions noted are these: for MIC: ATCC 25923, 24 h.
Assay [2] deals with T1, Mycobacterial beta-ketoacyl-[acyl-carrier-protein] synthase III (Mycobacterium tuberculosis) (UniProt P9WNG3).
T1 sequence (whole entry): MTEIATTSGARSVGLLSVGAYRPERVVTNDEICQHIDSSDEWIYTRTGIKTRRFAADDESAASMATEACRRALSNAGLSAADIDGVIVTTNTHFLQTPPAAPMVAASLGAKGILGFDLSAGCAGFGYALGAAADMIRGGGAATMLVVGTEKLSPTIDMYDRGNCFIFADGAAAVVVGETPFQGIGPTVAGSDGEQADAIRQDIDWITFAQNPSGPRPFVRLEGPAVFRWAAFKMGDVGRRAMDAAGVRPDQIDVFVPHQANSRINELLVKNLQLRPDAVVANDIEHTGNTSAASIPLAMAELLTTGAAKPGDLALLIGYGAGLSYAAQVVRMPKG
Put plainly: Inhibition of Mycobacterium tuberculosis FabH.

The nature of assay [3]: Inhibition of Escherichia coli FabH.
Assay [4] has as its system Staphylococcus aureus. The assay can be described thus: Antibacterial activity against Staphylococcus aureus ATCC 25923 assessed as inhibition zone diameter at 20 ug after 24 hrs by Kirby-Bauer test. Format: functional. The following applies: ATCC 25923, 24 h, read-out: IZ. The essentials:
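Kirby-Bauer on TSA: a 0.5 McFarland saline suspension was spread as a lawn. 6 mm wells were bored and given 20 µL of 1 mg/mL compound in DMSO (20 ug). Plates ran 24 h at 37 °C. Inhibition zone diameter was averaged over 3 trials.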

Assay [5] has as its system Escherichia coli. The assay can be described thus: Inhibition of purified Escherichia coli FabH at 1 uM by trichloroacetic acid precipitation assay relative to control. In outline:
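Purified ecFabH (100 nM monomer) was preincubated 15 min at room temperature with 1 µM compound in 50 mM sodium phosphate pH 7.4, without CoA. It was then added to [1-14C]acetyl-CoA (40 µM) and malonyl-ACP (10 µM), made with S. glaucescens FabD/ACP. 3-Ketoacyl-ACP was measured by TCA precipitation, as % inhibition versus a no-inhibitor control, in duplicate.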

Assay [6] relates to Staphylococcus aureus. Put plainly: Antibacterial activity against methicillin-resistant Staphylococcus aureus ATCC 43300 after 24 hrs by serial dilution method. The format is functional. The following applies: ATCC 43300, 24 h.
For assay [7], the system named is Bacillus anthracis. Put plainly: Antibacterial activity against Bacillus anthracis after 24 hrs by serial dilution method. Format: functional.
The subject of assay [8] is Escherichia coli. Put plainly: Antibacterial activity against Escherichia coli K12 ATCC 23590 after 24 hrs by serial dilution method. Format: functional. The conditions noted are these: K12, 24 h.
The test system of assay [9] is Escherichia coli. Put plainly: Inhibition of purified Escherichia coli FabH at 5 uM by trichloroacetic acid precipitation assay relative to control. The essentials: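 ecFabH (100 nM monomer) was preincubated 15 min at room temperature with 5 µM disulfide in 50 mM sodium phosphate pH 7.4. Radiolabeled 3-ketoacyl-ACP was formed from [1-14C]acetyl-CoA (40 µM) and malonyl-ACP (10 µM), the latter from a coupled S. glaucescens FabD/ACP system. Product was collected by TCA precipitation. Activity was expressed as % decrease versus a no-compound control, in duplicate.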

Assay [10] relates to Bacillus anthracis. The assay can be described thus: Antibacterial activity against Bacillus anthracis assessed as inhibition zone diameter at 20 ug after 24 hrs by Kirby-Bauer test. Format: functional. The conditions noted are these: read-out: IZ.

pIC50: −log10 of the molar value. ≈ marks a conversion by molar mass, not a printed value. Calls of active or inactive are those of the source. No cut-off for these calls is given here. A value given as a limit tells only on which side of the number the result lay.

On to `CSc1ccc([N+](=O)[O-])cc1`, for which the result with Staphylococcus aureus [1] was inactive.
In the case of `CCCCCCCCCCOC(=O)SSCCO`, the outcome in [2] was Active.
In the case of `CSSCCNC(=O)CCNC(=O)[C@@H](O)C(C)(C)COP(=O)(O)OP(=O)(O)OC[C@H]1O[C@@H](n2cnc3c(N)ncnc32)[C@H](O)[C@@H]1OP(=O)(O)O`, in assay [3], the pIC50 – broadly, the IC50 on a negative log10 scale, so that one unit is a factor of ten – was 4.24.
With `CN[C@H](CC(C)C)C(=O)N[C@H]1C(=O)N[C@@H](CC(N)=O)C(=O)N[C@H]2C(=O)N[C@H]3C(=O)N[C@H](C(=O)N[C@H](C(=O)O)c4cc(O)cc(O)c4-c4cc3ccc4O)[C@H](O)c3ccc(c(Cl)c3)Oc3cc2cc(c3O[C@@H]2O[C@H](CO)[C@@H](O)[C@H](O)[C@H]2O[C@H]2C[C@](C)(N)[C@H](O)[C@H](C)O2)Oc2ccc(cc2Cl)[C@H]1O` [VANCOMYCIN], the zone of inhibition at 20 µg/disc in the assay on Staphylococcus aureus [4] worked out at 27 mm. Moreover, in the assay with Staphylococcus aureus [1], the lowest concentration to inhibit growth (MIC) was 0.25 µg/mL (≈ 0.173 µM).
As to `O=C(O)c1cc([N+](=O)[O-])ccc1SSc1ccc([N+](=O)[O-])cc1C(=O)O`, the result with Staphylococcus aureus [1] was inactive.
`CSSc1ccc(N)cc1`: the zone of inhibition at 20 µg/disc with Staphylococcus aureus [4] came out at 0 mm.
Regarding `CCC(C)SN1C(=O)[C@H](OC)[C@@H]1c1ccccc1Cl` (some centres not stated), the inhibition – broadly, the change of the read-out against control, counted positive when it falls – with Escherichia coli [5] turned out to be 30%.
On to `CC(C)SSc1ccc([N+](=O)[O-])cc1`, for which the MIC (as a rule, the lowest concentration found to suppress growth) was under 0.125 µg/mL in the assay on Staphylococcus aureus [1], under 0.125 µg/mL in the assay on Staphylococcus aureus [6], 0.125 µg/mL (≈ 0.545 µM) against Bacillus anthracis [7] and 96 µg/mL (≈ 419 µM) against Escherichia coli [8]. In the assay with Escherichia coli [9], this compound returned an inhibition of 98.5%.
As for `CCC(C)SSc1ccc([N+](=O)[O-])cc1` (configuration not stated), the minimal inhibitory concentration (MIC) came out at 0.8 µg/mL (≈ 3.29 µM) against Staphylococcus aureus [1], 1 µg/mL (≈ 4.11 µM) against Staphylococcus aureus [6], 0.5 µg/mL (≈ 2.05 µM) in the assay with Bacillus anthracis [7] and 128 µg/mL (≈ 526 µM) with Escherichia coli [8]. In the assay with Escherichia coli [9], the inhibition came to 96%.
The like results for `CCCCSSc1ccc([N+](=O)[O-])cc1` were, in that order, 1 µg/mL (≈ 4.11 µM), 32 µg/mL (≈ 131 µM), 1 µg/mL (≈ 4.11 µM), 96 µg/mL (≈ 394 µM) and 93%.
Turning to `CC(C)SSc1ccccc1[N+](=O)[O-]`, the zone of inhibition at 20 µg/disc with Staphylococcus aureus [4] is 31 mm; in the assay with Bacillus anthracis [10], 27 mm. In addition, the values for the MIC against Staphylococcus aureus [1], with Staphylococcus aureus [6] and in the assay with Bacillus anthracis [7] were 16 µg/mL (≈ 69.8 µM), 32 µg/mL (≈ 140 µM) and 32 µg/mL (≈ 140 µM), respectively.
Take `CCCSSc1ccc([N+](=O)[O-])cc1`: the zone of inhibition at 20 µg/disc in the assay on Staphylococcus aureus [4] is 43 mm. For the same compound, the MIC in the assay with Staphylococcus aureus [1] is 16 µg/mL (≈ 69.8 µM); with Staphylococcus aureus [6], 16 µg/mL (≈ 69.8 µM); in the assay with Bacillus anthracis [7], 1 µg/mL (≈ 4.36 µM); against Escherichia coli [8] it was 64 µg/mL (≈ 279 µM). In the assay on Escherichia coli [9], this compound displayed an inhibition of 91%.
As to `CCSSc1ccc([N+](=O)[O-])cc1`, the minimum inhibitory concentration (MIC) with Staphylococcus aureus [1] stood at 1 µg/mL (≈ 4.64 µM); against Staphylococcus aureus [6] it was 16 µg/mL (≈ 74.3 µM); against Bacillus anthracis [7] it was 0.25 µg/mL (≈ 1.16 µM); with Escherichia coli [8], 16 µg/mL (≈ 74.3 µM). This compound yielded an inhibition in the assay on Escherichia coli [9] of 98%.
Consider `CSSc1ccccn1`, for which the zone of inhibition at 20 µg/disc with Staphylococcus aureus [4] is 23 mm.
Still for that read-out and setting: next, `CSSc1ccc(C)c(C)c1`: 10 mm.
In the case of `CCC(C)SSc1ccccc1[N+](=O)[O-]` (configuration not stated), the zone of inhibition at 20 µg/disc amounted to 24 mm in the assay with Staphylococcus aureus [4] and 23 mm in the assay on Bacillus anthracis [10]. In addition, the minimum inhibitory concentration (MIC) against Staphylococcus aureus [1], in the assay with Staphylococcus aureus [6] and against Bacillus anthracis [7] was 32 µg/mL (≈ 131 µM) in each case.
`CSSc1ccccc1CO`: the zone of inhibition at 20 µg/disc in the assay on Staphylococcus aureus [4] came to 14 mm.
Regarding `CSSCCc1ccc([N+](=O)[O-])cc1`, the result in the assay with Staphylococcus aureus [1] was Active. Besides, the MIC in the assay with Bacillus anthracis [7] was determined as 64 µg/mL (≈ 279 µM).
With `CCSSc1cccc([N+](=O)[O-])c1`, the zone of inhibition at 20 µg/disc came out at 45 mm in the assay with Staphylococcus aureus [4] and 40 mm in the assay on Bacillus anthracis [10]. Further, the figures for the minimum inhibitory concentration (MIC) in the assay with Staphylococcus aureus [1], in the assay with Staphylococcus aureus [6] and with Bacillus anthracis [7] were 8 µg/mL (≈ 37.2 µM), 64 µg/mL (≈ 297 µM) and 8 µg/mL (≈ 37.2 µM), respectively.
With `CCSSc1ccccc1[N+](=O)[O-]`, the zone of inhibition at 20 µg/disc with Staphylococcus aureus [4] was found to be 40 mm; with Bacillus anthracis [10], 35 mm. The minimum inhibitory concentration (MIC) against Staphylococcus aureus [1] turned out to be 16 µg/mL (≈ 74.3 µM); in the assay on Staphylococcus aureus [6], 32 µg/mL (≈ 149 µM); against Bacillus anthracis [7], 16 µg/mL (≈ 74.3 µM).
For `CC(C)SSc1cccc([N+](=O)[O-])c1`, the minimum inhibitory concentration (MIC) with Staphylococcus aureus [1] was under 0.125 µg/mL; against Staphylococcus aureus [6], 16 µg/mL (≈ 69.8 µM); in the assay on Bacillus anthracis [7], 1 µg/mL (≈ 4.36 µM).
In the case of `CCOc1cccc(SSC)c1`, the zone of inhibition at 20 µg/disc in the assay with Staphylococcus aureus [4] came out at 9 mm.
Consider `CSSc1ccccc1[N+](=O)[O-]`, for which the zone of inhibition at 20 µg/disc in the assay with Staphylococcus aureus [4] stood at 37 mm; with Bacillus anthracis [10], 31 mm. In addition, the figures for the MIC in the assay with Staphylococcus aureus [1], against Staphylococcus aureus [6] and in the assay with Bacillus anthracis [7] were 16 µg/mL (≈ 79.5 µM), 32 µg/mL (≈ 159 µM) and 16 µg/mL (≈ 79.5 µM), respectively.
Regarding `CSSc1ccc(F)c(F)c1`, the zone of inhibition at 20 µg/disc in the assay with Staphylococcus aureus [4] came out at 11 mm.
Regarding `CSSc1ccc([N+](=O)[O-])cc1`, the zone of inhibition at 20 µg/disc in the assay on Staphylococcus aureus [4] was determined as 35 mm. The minimum inhibitory concentration (MIC) in the assay on Staphylococcus aureus [1] was determined as 16 µg/mL (≈ 79.5 µM); against Staphylococcus aureus [6] it was 32 µg/mL (≈ 159 µM); against Bacillus anthracis [7], 1 µg/mL (≈ 4.97 µM); against Escherichia coli [8] it was 16 µg/mL (≈ 79.5 µM). The inhibition with Escherichia coli [9] was determined as 94%.
Regarding `CO[C@H]1C(=O)N(SC)[C@H]1c1ccccc1Cl`, in the assay with Escherichia coli [5], the inhibition is 89%.
Regarding `CSSc1cccc([N+](=O)[O-])c1`, the zone of inhibition at 20 µg/disc turned out to be 36 mm in the assay on Staphylococcus aureus [4] and 43 mm in the assay on Bacillus anthracis [10]. The minimum inhibitory concentration (MIC) in the assay with Staphylococcus aureus [1] came out at 16 µg/mL (≈ 79.5 µM); with Staphylococcus aureus [6], 64 µg/mL (≈ 318 µM); against Bacillus anthracis [7] it was 8 µg/mL (≈ 39.7 µM).
As to `CC1(C)S[C@@H]2[C@H](NC(=O)Cc3ccccc3)C(=O)N2[C@H]1C(=O)O` [PENICILLIN G], in the assay with Staphylococcus aureus [4], the zone of inhibition at 20 µg/disc was determined as 33 mm. Also, the minimum inhibitory concentration (MIC) in the assay with Staphylococcus aureus [1] stood at 0.03 µg/mL (≈ 0.0897 µM); with Staphylococcus aureus [6], 64 µg/mL (≈ 191 µM).
Regarding `CSSCc1ccc([N+](=O)[O-])cc1`, the result in the assay on Staphylococcus aureus [1] was Active. This compound came in with a minimum inhibitory concentration (MIC) with Bacillus anthracis [7] of 32 µg/mL (≈ 149 µM).
With `CCC(C)SSc1cccc([N+](=O)[O-])c1` (configuration not stated), the zone of inhibition at 20 µg/disc worked out at 45 mm in the assay on Staphylococcus aureus [4] and 41 mm in the assay on Bacillus anthracis [10]. Moreover, the figures for the MIC against Staphylococcus aureus [1], against Staphylococcus aureus [6] and against Bacillus anthracis [7] were 8 µg/mL (≈ 32.9 µM), 32 µg/mL (≈ 131 µM) and 8 µg/mL (≈ 32.9 µM), respectively.
Take `CSSc1ccc(NC(C)=O)cc1`: the zone of inhibition at 20 µg/disc in the assay on Staphylococcus aureus [4] came out at 20 mm.
